Experimental data published in ChEMBL document CHEMBL5335836, “Discovery of a new pyrido[2,3-d]pyridazine-2,8-dione derivative as a potential anti-inflammatory agent through COX-1/COX-2 dual inhibition” (RSC Med Chem, 2024).

Assays:
Mus musculus [1] = assay: Anti-inflammatory activity against croton oil induced ear edema Swiss mouse model assessed as edema inhibition at 1.25 mg per ear, TOP measured after 6 hrs relative to control; assay type: functional
Outline: (§1)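 Male Swiss mice (20–30 g), n=7/group. Croton oil (200 µg/ear in 70% acetone) applied to the inner left ear, with vehicle alone on the right ear. Treatments in 20 µL 70% acetone were then applied topically to the left ear at 0.625 or 1.25 mg/ear, or 1 mg/ear for the reference drug. After 6 h, 6.0 mm ear disks were weighed and % edema inhibition calculated.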

Mus musculus [2] = assay: Anti-inflammatory activity against croton oil induced ear edema Swiss mouse model assessed as edema inhibition at 0.625 mg per ear, TOP measured after 6 hrs relative to control; assay type: functional; outline: as §1
[3] = Cytotoxicity against mouse L929 cells assessed as reduction in cell viability incubated for 72 hrs by MTT assay; assay type: toxicity, cell-based
Outline: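 Fibroblasts (CCL-1) were seeded at 2.5 × 10^5 cells/mL in DMEM + 10% FBS and grown 24 h at 37 °C, 5% CO2 to confluence. They were exposed to 100–1000 µM compound for 72 h, then given MTT (2 mg/mL) for 4 h. Formazan was dissolved in DMSO and read at 492 nm. Viability relative to control gave CC50.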

[4] = molecular target: T1, Prostaglandin G/H synthase 2 (Homo sapiens) (UniProt P35354); assay: Inhibition of human recombinant COX-2 at 1.95 uM by microplate reader analysis relative to control
T1 sequence (whole entry): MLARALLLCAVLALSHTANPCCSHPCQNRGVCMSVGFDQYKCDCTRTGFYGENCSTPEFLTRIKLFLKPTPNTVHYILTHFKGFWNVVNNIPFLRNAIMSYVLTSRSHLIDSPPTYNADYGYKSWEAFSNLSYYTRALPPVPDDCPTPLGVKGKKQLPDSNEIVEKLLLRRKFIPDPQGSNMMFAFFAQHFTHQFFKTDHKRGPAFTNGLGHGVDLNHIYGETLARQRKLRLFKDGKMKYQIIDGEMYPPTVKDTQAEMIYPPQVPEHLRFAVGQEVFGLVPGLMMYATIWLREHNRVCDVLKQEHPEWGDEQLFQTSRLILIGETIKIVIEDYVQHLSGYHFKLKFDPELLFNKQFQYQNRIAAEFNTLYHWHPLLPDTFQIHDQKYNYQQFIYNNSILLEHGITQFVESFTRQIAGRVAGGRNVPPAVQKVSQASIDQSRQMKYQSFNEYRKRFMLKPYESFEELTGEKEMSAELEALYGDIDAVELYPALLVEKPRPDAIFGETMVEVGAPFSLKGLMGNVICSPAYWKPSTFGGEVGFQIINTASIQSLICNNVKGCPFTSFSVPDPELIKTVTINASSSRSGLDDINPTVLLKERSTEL
Outline: (§2)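 Kit-based cyclooxygenase inhibitor screen using human recombinant COX-2 or ovine COX-1, run per the manufacturer's procedure. Compound was tested at 1.95 and 31.25 µM. Absorbance was read at 405 nm. % inhibition was derived from %B/B0 on a standard curve.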

[5] = molecular target: T1, Prostaglandin G/H synthase 2 (Homo sapiens); assay: Inhibition of human recombinant COX-2 at 31.25 uM by microplate reader analysis relative to control; outline: as §2
[6] = molecular target: T2, Prostaglandin G/H synthase 1 (Ovis aries) (UniProt P05979); assay: Inhibition of ovine COX-1 at 1.95 uM by microplate reader analysis relative to control; outline: as §2
T2 sequence (whole entry): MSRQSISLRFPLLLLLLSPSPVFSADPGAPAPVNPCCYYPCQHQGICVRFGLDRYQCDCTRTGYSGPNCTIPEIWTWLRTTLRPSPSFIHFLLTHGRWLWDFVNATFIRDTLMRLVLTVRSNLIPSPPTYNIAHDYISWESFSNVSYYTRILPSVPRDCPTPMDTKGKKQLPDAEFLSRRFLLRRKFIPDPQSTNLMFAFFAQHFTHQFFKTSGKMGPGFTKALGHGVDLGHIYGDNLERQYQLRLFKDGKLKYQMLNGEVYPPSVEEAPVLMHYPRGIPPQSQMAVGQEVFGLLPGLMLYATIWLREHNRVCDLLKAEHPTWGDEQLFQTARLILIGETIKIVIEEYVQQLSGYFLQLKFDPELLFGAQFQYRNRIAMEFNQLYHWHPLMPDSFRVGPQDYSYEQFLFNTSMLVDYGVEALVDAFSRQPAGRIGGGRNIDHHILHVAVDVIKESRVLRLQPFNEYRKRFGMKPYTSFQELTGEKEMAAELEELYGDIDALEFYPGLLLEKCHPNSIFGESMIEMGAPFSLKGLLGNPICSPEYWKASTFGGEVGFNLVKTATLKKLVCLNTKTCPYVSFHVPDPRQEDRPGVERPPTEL

[7] = molecular target: T2, Prostaglandin G/H synthase 1 (Ovis aries); assay: Inhibition of ovine COX-1 at 31.25 uM by microplate reader analysis relative to control; outline: as §2
Mus musculus [8] = assay: Anti-inflammatory activity against croton oil induced ear edema Swiss mouse model assessed as edema inhibition at 1.00 mg per ear, TOP measured after 6 hrs relative to control; assay type: functional; outline: as §1

Row | SMILES | inhibition (INH) (Mus musculus [1]) | inhibition (INH) (Mus musculus [2]) | also measured
1 | N#Cc1cc2c(-c3ccc(Cl)cc3)nn(-c3ccccc3)c(=O)c2[nH]c1=O | 81.8% | 62.8% | IC50 at 72 h [3]: 249 µM; inhibition [4]: 20.2%; inhibition [5]: 40.3%; inhibition [6]: 22.1%; inhibition [7]: 30.6%
2 | N#Cc1cc2c(-c3ccc([N+](=O)[O-])cc3)nn(-c3ccccc3)c(=O)c2[nH]c1=O | 78.5% | – | –
3 | O=C(O)c1cc2c(-c3ccc([N+](=O)[O-])cc3)n[nH]c(=O)c2[nH]c1=O | 56.2% | 63.2% | –
4 | O=C(O)c1cc2c(-c3ccc(Cl)cc3)n[nH]c(=O)c2[nH]c1=O | 75.2% | 65.9% | –
5 | COc1ccc2c(c1)c(CC(=O)O)c(C)n2C(=O)c1ccc(Cl)cc1 [INDOMETHACIN] | – | – | inhibition (INH) (Mus musculus [8]): 98.2%
6 | CCOC(=O)c1cc2c(-c3ccc([N+](=O)[O-])cc3)n[nH]c(=O)c2[nH]c1=O | – | 64.2% | –
7 | N#Cc1cc2c(-c3ccc(Cl)cc3)n[nH]c(=O)c2[nH]c1=O | 50.4% | 49% | –
